Data reported in ChEMBL document CHEMBL5120755, “A new strategy for hit generation: Novel in cellulo active inhibitors of CYP121A1 from Mycobacterium tuberculosis via a combined X-ray crystallographic and phenotypic screening approach (XP screen)” (Eur J Med Chem, 2022).
pKd: −log10 of the molar value.

Columns and labels:
[1] = Inhibition of Mycobacterium tuberculosis CYP121A1 mediated cYY conversion to mycocyclosin assessed as fold change in cYY level at 100 uM incubated for 2 hrs in the presence of NADPH by LC-MS activity assay relative to clotrimazole; type: ADME; conditions: recombinant enzyme
[2] = Binding affinity to Mycobacterium tuberculosis CYP121A1 expressed in Escherichia coli HMS174 (DE3) assessed as thermal stability by measuring increase in melting temperature at 1mM by SYPRO orange dye based differential scanning fluorimetry assay; conditions: 1000 µM
Method in brief: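 Protein at 5 μM in 100 mM potassium phosphate pH 6.9 with 2.5× Sypro Orange. Ligand 1 mM final, 4% DMSO-d6. Scanned 25–95 °C in 0.5 °C steps of 30 s. Positive Tm shifts repeated in triplicate and averaged over four runs.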

[3] = Binding affinity to Mycobacterium tuberculosis CYP121A1 expressed in Escherichia coli HMS174 (DE3) assessed as dissociation constant by isothermal titration calorimetry; type: ADME
Method in brief: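 Untagged His-purified CYP121A1 at 50 μM in 50 mM Tris-HCl, 1 mM EDTA, pH 7.2, with 10% DMSO-d6. Ligand at 0.5 or 2.5 mM final. One 0.2 μL injection discarded, then 19 injections of 2 μL at 120 s intervals, 25 °C. Ligand-into-buffer heats subtracted. One-site fit, N fixed at 1 for weak binders or left free.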

[4] = Inhibition of cYY binding to Mycobacterium tuberculosis CYP121A1 expressed in Escherichia coli HMS174 (DE3) assessed as dissociation constant of cYY preincubated with compound followed by substrate addition by competitive UV-visible spectroscopic analysis; type: ADME
Method in brief: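 CYP121A1 at 5 μM. […] UV-vis difference spectra processed as for direct titrations and fitted to the Hill equation for Kd.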

[5] = test system: Mycobacterium tuberculosis; experiment: Antimycobacterial activity against Mycobacterium tuberculosis H37Rv assessed as inhibition of bacterial growth in presence of middlebrook 7H9/ADC/tyloxapol/glycerol medium measured for 1 week by resazurin based colorimetric assay; type: functional; conditions: 168 h, time 1 weeks
Method in brief: (§1)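 Mtb H37Rv grown in 7H9 with 10% ADC, 0.05% tyloxapol, 0.02% glycerol to OD600 ~1, then pre-adapted 8 days at 37 °C in the test medium (c7H9, 7H9-Low BSA or MMM-Ch). DMSO stocks serially diluted, 400 to 0.78 μM, about 10^5 CFU per well. Incubated at 37 °C for 1 week (c7H9, Low BSA) or 2 weeks (MMM-Ch). 0.02% resazurin added for 1 day more. MIC90 read visually as lowest concentration with no colour change.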

[6] = test system: Mycobacterium tuberculosis; experiment: Antimycobacterial activity against Mycobacterium tuberculosis H37Rv assessed as inhibition of bacterial growth in presence of middlebrook 7H9/BSAADN//tyloxapol/glycerol medium measured for 1 week by resazurin based colorimetric assay; type: functional; conditions: 168 h, time 1 weeks; method in brief: as §1
[7] = test system: Mycobacterium tuberculosis; experiment: Antimycobacterial activity against Mycobacterium tuberculosis H37Rv assessed as inhibition of bacterial growth in presence of Mycobacterial minimal medium with cholesterol measured for 2 weeks by resazurin based colorimetric assay; type: functional; conditions: 336 h; method in brief: as §1

Compound | fold change (FC) [1] | further results
c1ccc2c(CCc3ccncc3)c[nH]c2c1 | 1.1 | 
c1ccc2c(CCc3ccncn3)c[nH]c2c1 | 1.8 | deltaTm [2]: 3.5 °C
Nc1[nH]nc(-c2ccc(O)cc2)c1-c1ccc(O)cc1 |  | deltaTm [2]: 1 °C; pKd [3]: 4.70
c1ccc2c(c1)OCCN2c1nccc(CCc2c[nH]c3ccccc23)n1 | 0.1 | pKd [4]: 4.76
Clc1ccc2[nH]cc(CCc3ccncc3)c2c1 | 2.3 | 
c1ccc2c(CCc3nc4c(c(N5CCOCC5)n3)CNC4)c[nH]c2c1 | 4.1 | deltaTm [2]: 3.5 °C
N[C@H](Cc1c[nH]c2ccccc12)c1nc(-c2ccccc2)cs1 |  | MIC90 [5]: 40 µM; MIC90 [6]: 40 µM; MIC90 [7]: 40 µM
c1ccc2c(CCc3nc4c(c(N5CCOCC5)n3)CCNC4)c[nH]c2c1 | 1.3 | deltaTm [2]: 1 °C
Cn1cc(CCc2ccnc(N3CCOCC3)n2)c2ccccc21 | 2.1 | 
Brc1ccc2c(c1)N(c1nccc(CCc3c[nH]c4ccccc34)n1)CCO2 | 0.3 | 
Oc1ccc2[nH]cc(CCc3ccnc(N4CCOCC4)n3)c2c1 | 3.5 | deltaTm [2]: 0.5 °C
N[C@H](Cc1c[nH]c2ccccc12)c1nc(-c2ccccn2)cs1 |  | MIC90 [5]: 40 µM; MIC90 [6]: 40 µM; MIC90 [7]: 40 µM
Fc1ccc2[nH]cc(CCc3ccnc(N4CCOCC4)n3)c2c1 | 10.6 | 
FC(F)(F)Oc1ccc2[nH]cc(CCc3ccnc(N4CCOCC4)n3)c2c1 | 1.1 | 
c1ccc2c(CCc3nc4c(c(N5CC6CCC(C5)O6)n3)CNC4)c[nH]c2c1 |  | deltaTm [2]: 2.4 °C
COC1CN(c2nccc(CCc3c[nH]c4ccccc34)n2)C1 | 1.2 | 
c1ccc2c(CCc3ccnc(N4CCCOCC4)n3)c[nH]c2c1 | 4.7 | 
N[C@H](Cc1c[nH]c2ccccc12)c1nc(-c2ccc(OC(F)(F)F)cc2)cs1 |  | MIC90 [5]: 40 µM; MIC90 [6]: 40 µM; MIC90 [7]: 40 µM
c1ccc2c(CCc3ccnc(N4CCOCC4)n3)c[nH]c2c1 | 4.7 | pKd [4]: 4.60
Ic1ccc2[nH]cc(CCc3ccncc3)c2c1 | 1.9 | 
COc1ccc2[nH]cc(CCc3ccncc3)c2c1 | 1 | 
Fc1ccc2[nH]cc(CCc3ccncc3)c2c1 | 3.5 | 
FC(F)(F)Oc1ccc2[nH]cc(CCc3ccncc3)c2c1 | 1.2 | 
COC1CN(c2nccc(CCc3c[nH]c4ccc(Br)cc34)n2)C1 | 1.8 | 
Brc1ccc2[nH]cc(CCc3ccncc3)c2c1 | 1.3 | 
Brc1ccc2[nH]cc(CCc3ccnc(N4CCOCC4)n3)c2c1 | 3.8 | 
